Assay results taken from ChEMBL document CHEMBL1240529, “Synthesis, anti-inflammatory activity, and in vitro antitumor effect of a novel class of cyclooxygenase inhibitors: 4-(aryloyl)phenyl methyl sulfones” (J Med Chem, 2010).

Columns and labels:
[1] = tested on: NCI-H460; experiment: Cytotoxicity against human NCI-H460 cells assessed as inhibition of cell viability at 10 uM by MTT assay; format: functional
Summary of the method: (§1)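 Cells were grown in MEM with 10% FBS and antibiotics at 37 °C, 5% CO2, plated at 2.0 × 10^4 cells/well and grown for 72 h. Compound or 0.1% DMSO was added, then MTT (5 mg/mL) for 3 h at 37 °C, read at 570 nm (690 nm blank). […] Inhibition = (DMSO control − treated)/control; two experiments in duplicate.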

[2] = target: T1, Prostaglandin G/H synthase 1 (Ovis aries, UniProt P05979); experiment: Inhibition of sheep COX1 by spectrophotometry
T1 sequence (P05979 whole entry): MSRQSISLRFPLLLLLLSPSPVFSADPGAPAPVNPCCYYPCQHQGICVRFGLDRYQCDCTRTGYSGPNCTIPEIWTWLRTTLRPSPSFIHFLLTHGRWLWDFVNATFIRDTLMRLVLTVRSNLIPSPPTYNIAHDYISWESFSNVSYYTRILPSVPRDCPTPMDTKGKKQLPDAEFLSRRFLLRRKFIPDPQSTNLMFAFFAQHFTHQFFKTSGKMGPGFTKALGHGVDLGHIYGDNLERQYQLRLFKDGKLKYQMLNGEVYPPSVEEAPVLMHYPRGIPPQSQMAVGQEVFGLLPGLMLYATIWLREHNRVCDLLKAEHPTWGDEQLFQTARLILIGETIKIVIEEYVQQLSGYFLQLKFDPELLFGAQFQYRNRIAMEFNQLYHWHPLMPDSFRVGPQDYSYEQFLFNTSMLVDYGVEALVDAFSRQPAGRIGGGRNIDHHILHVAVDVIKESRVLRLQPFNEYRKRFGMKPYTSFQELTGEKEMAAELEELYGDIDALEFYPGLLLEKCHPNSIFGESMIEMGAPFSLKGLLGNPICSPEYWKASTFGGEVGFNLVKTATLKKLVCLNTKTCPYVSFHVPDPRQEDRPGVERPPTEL

[3] = tested on: Rattus norvegicus; experiment: Antiinflammatory activity in Sprague-Dawley rat assessed as inhibition of carrageenan induced paw swelling at 70 mg/kg, po after 4 hrs
[4] = tested on: HT-29; experiment: Cytotoxicity against human HT-29 cells by MTT assay; format: functional, cell-based; summary of the method: as §1
[5] = tested on: Rattus norvegicus; experiment: Antiinflammatory activity in Sprague-Dawley rat assessed as inhibition of carrageenan induced paw swelling at 70 mg/kg, po after 3 hrs
[6] = tested on: K562; experiment: Cytotoxicity against human K562 cells assessed as inhibition of cell viability at 10 uM by trypan blue dye exclusion
[7] = Cytotoxicity against human HDF cells assessed as inhibition of cell viability at 100 uM by MTT assay; format: cell-based; details: read-out: INH; summary of the method: as §1

With `CS(=O)(=O)c1ccc(Nc2ccc(F)cc2)cc1` the inhibition at 10 µM [1] was 1.8%, the IC50 [2] was 141 µM and the inhibition in vivo at 70 mg/kg [3] was 32.6%. It also gave an IC50 [4] of 130 µM, an inhibition in vivo at 70 mg/kg [5] of 41.9% and an inhibition at 10 µM [6] of 13.5%. For the same compound, the cytotoxicity at 100 µM [7] was 37.4%.

Work on `CS(=O)(=O)c1ccc(C(=O)c2ccco2)cc1` yielded an inhibition at 10 µM [1] of 3%, an IC50 [2] of 15.1 µM and an inhibition in vivo at 70 mg/kg [3] of 37.8%. It also gave an IC50 [4] of 383 µM, an inhibition in vivo at 70 mg/kg [5] of 45.5% and an inhibition at 10 µM [6] of 8.3%. For the same compound, the cytotoxicity at 100 µM [7] was 30.7%.

In the case of `CS(=O)(=O)c1ccc(C(=O)c2ccc(F)cc2)cc1`, the IC50 [2] is reported as 107 µM.

With `CS(=O)(=O)c1ccc(C(=O)c2cccn2-c2ccccc2F)cc1` the inhibition at 10 µM [1] was 13.3%, the IC50 [2] was 183 µM and the inhibition in vivo at 70 mg/kg [3] was 4.4%. The IC50 [4] was 34.1 µM, the inhibition in vivo at 70 mg/kg [5] was 13.7% and the inhibition at 10 µM [6] was 2.1%. The cytotoxicity at 100 µM [7] was 45%.

Work on `CS(=O)(=O)c1ccc(-n2ccc3ccccc32)cc1` yielded an inhibition at 10 µM [1] of 12.2%, an IC50 [2] of 78.7 µM and an inhibition in vivo at 70 mg/kg [3] of 46%. It also gave an IC50 [4] of 85 µM, an inhibition in vivo at 70 mg/kg [5] of 48.7% and an inhibition at 10 µM [6] of 16.6%. It also gave a cytotoxicity at 100 µM [7] of 34.3%.

`CS(=O)(=O)c1ccc(C(=O)c2ccsc2)cc1` showed an inhibition at 10 µM [1] of 2%, an IC50 [2] of 144 µM and an IC50 [4] of 75.7 µM. The inhibition at 10 µM [6] was 14.6% and the cytotoxicity at 100 µM [7] was 31.2%.

`CS(=O)(=O)c1ccc(-c2ccccn2)cc1` showed an IC50 [2] of 89.6 µM, an inhibition in vivo at 70 mg/kg [3] of 51.4% and an inhibition in vivo at 70 mg/kg [5] of 53.7%.

For `Cn1cc(C(=O)c2ccc(S(C)(=O)=O)cc2)c2ccccc21`, the inhibition at 10 µM [1] was 7%, the IC50 [2] was 76.4 µM and the IC50 [4] was 70.4 µM. The inhibition at 10 µM [6] was 2.1% and the cytotoxicity at 100 µM [7] was 30.8%.

With `CC(C)Cc1ccc([C@H](C)C(=O)O)cc1` [DEXIBUPROFEN] the inhibition in vivo at 70 mg/kg [3] was 23.9%.

`CS(=O)(=O)c1ccc(C(=O)c2ccc(Br)cc2)cc1` showed an inhibition at 10 µM [1] of 12.7%, an IC50 [2] of 150 µM and an inhibition in vivo at 70 mg/kg [3] of 8.1%. For the same compound, the IC50 [4] was 100 µM, the inhibition in vivo at 70 mg/kg [5] was 22% and the inhibition at 10 µM [6] was 6.2%. For the same compound, the cytotoxicity at 100 µM [7] was 29.4%.

`CS(=O)(=O)c1ccc(C(=O)c2c[nH]c3ccccc23)cc1` gave an IC50 [2] of 26.7 µM.

`CS(=O)(=O)c1ccc(C(=O)c2ccoc2)cc1` showed an inhibition at 10 µM [1] of 6%, an IC50 [2] of 150 µM and an inhibition in vivo at 70 mg/kg [3] of 22.2%. The IC50 [4] was 104 µM, the inhibition in vivo at 70 mg/kg [5] was 27% and the inhibition at 10 µM [6] was 8.3%. For the same compound, the cytotoxicity at 100 µM [7] was 36.2%.

For `CC(C)[C@H](CO)Nc1nc(Nc2cccc(Cl)c2)c2ncn(C(C)C)c2n1` [PURVALANOLA], the inhibition at 10 µM [1] was 3.98%, the IC50 [4] was > 100 µM and the inhibition at 10 µM [6] was 75.1%. The cytotoxicity at 100 µM [7] was 88.6%.

Work on `CS(=O)(=O)c1ccc(N2CCN(c3ccc(F)cc3)CC2)cc1` yielded an inhibition at 10 µM [1] of 3.1%, an IC50 [2] of 80 µM and an IC50 [4] of 65.8 µM. The inhibition at 10 µM [6] was 17.7% and the cytotoxicity at 100 µM [7] was 36.1%.

`CS(=O)(=O)c1ccc(C2Oc3ccccc3-n3cccc32)cc1` (configuration not stated) showed an inhibition at 10 µM [1] of 6.6%, an IC50 [2] of 177 µM and an IC50 [4] of 100 µM. It also gave an inhibition at 10 µM [6] of 13.5% and a cytotoxicity at 100 µM [7] of 12.3%.

For `CS(=O)(=O)c1ccc(-n2cccc2)cc1`, the inhibition at 10 µM [1] was 3%, the IC50 [2] was 86 µM and the IC50 [4] was 146 µM. The inhibition at 10 µM [6] was 1% and the cytotoxicity at 100 µM [7] was 28.9%.

`CS(=O)(=O)c1ccc(C(=O)c2ccn(-c3ccccc3F)c2)cc1` gave an inhibition at 10 µM [1] of 54.8%, an IC50 [2] of 34.6 µM and an IC50 [4] of 96.1 µM. It also gave an inhibition at 10 µM [6] of 12.5% and a cytotoxicity at 100 µM [7] of 13.4%.

With `Cc1ccc(-c2cc(C(F)(F)F)nn2-c2ccc(S(N)(=O)=O)cc2)cc1` [CELECOXIB] the inhibition at 10 µM [1] was 9.75%, the IC50 [4] was 45.5 µM and the inhibition at 10 µM [6] was 38.8%. It also gave a cytotoxicity at 100 µM [7] of 92%.

Compound `CS(=O)(=O)c1ccc(C(=O)c2cccs2)cc1` has an inhibition at 10 µM [1] of 3%, an inhibition in vivo at 70 mg/kg [3] of 56% and an IC50 [4] of 122 µM. The inhibition in vivo at 70 mg/kg [5] was 59.7%, the inhibition at 10 µM [6] was 1% and the cytotoxicity at 100 µM [7] was 25.7%.
